Measurements: ChEMBL document CHEMBL3603779, “Identification and Optimization of Benzimidazole Sulfonamides as Orally Bioavailable Sphingosine 1-Phosphate Receptor 1 Antagonists with in Vivo Activity” (J Med Chem, 2015)
Calls of active or inactive are those of the source. No cut-off for these calls is given here.

Legend:
[1] = target: T1, Sphingosine 1-phosphate receptor 1 (Homo sapiens, UniProt P21453); assay: Antagonist activity against human S1P1 receptor expressed in human U2OS cells co-expressing GFP assessed as inhibition of S1P-induced receptor translocation; assay type: cell-based
T1 sequence (P21453 whole entry): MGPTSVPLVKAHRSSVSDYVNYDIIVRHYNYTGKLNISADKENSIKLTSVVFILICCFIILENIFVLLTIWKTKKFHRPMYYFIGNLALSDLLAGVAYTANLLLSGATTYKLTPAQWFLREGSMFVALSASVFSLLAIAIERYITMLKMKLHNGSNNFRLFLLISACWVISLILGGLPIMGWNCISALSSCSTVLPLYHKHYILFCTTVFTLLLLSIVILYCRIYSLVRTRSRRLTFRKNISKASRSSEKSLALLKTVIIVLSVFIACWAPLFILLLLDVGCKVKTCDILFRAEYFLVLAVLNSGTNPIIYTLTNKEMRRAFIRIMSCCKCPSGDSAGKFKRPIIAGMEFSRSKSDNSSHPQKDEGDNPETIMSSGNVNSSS
Method in brief: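 Cellular S1P1 translocation (internalization) assay with antagonist; EC50 reported as mean of at least three separate determinations ± standard deviation.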

[2] = Intrinsic clearance in human liver microsomes pre-incubated at 37 degC for 5 mins before NADPH addition by LCMS/MS method; assay type: ADME; details: read-out: CLH
[3] = Lipophilicity, log D of the compound at pH 7.4; assay type: physicochemical; details: buffer
[4] = target: T2, Nuclear receptor subfamily 1 group I member 2 (Homo sapiens, UniProt O75469); assay: Activation of human PXR expressed in human HepG2 cells co-expressing CYP3A4 assessed as CYP3A4 activation at 10 uM by luciferase reporter gene assay relative to rifampicin; assay type: ADME, cell-based; details: hepg2, 10 µM
T2 sequence (O75469 whole entry): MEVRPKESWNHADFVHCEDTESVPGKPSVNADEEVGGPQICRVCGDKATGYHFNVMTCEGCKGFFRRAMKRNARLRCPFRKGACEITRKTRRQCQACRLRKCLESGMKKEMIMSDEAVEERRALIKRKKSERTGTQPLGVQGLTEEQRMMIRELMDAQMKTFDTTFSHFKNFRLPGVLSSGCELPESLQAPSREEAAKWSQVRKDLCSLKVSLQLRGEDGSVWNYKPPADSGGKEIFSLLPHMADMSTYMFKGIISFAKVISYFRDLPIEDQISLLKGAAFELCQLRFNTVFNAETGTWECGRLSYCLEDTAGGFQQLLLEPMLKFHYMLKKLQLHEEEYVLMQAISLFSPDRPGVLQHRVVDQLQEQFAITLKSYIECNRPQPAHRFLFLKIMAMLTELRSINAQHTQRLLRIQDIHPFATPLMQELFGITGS
Method in brief: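 Single-concentration PXR reporter gene screen, compound at 10 μM; activation expressed as a percentage of the response to rifampicin, also at 10 μM.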

Cytochrome P450 3A4 [5] = target: T3, Cytochrome P450 3A4 (Homo sapiens, UniProt P08684); assay: Induction of CYP3A4 activation in human hepatocytes at 10 uM incubated for 48 hrs using testosterone substrate relative to rifampicin; assay type: ADME, cell-based, Hepatocyte
T3 sequence (P08684 whole entry): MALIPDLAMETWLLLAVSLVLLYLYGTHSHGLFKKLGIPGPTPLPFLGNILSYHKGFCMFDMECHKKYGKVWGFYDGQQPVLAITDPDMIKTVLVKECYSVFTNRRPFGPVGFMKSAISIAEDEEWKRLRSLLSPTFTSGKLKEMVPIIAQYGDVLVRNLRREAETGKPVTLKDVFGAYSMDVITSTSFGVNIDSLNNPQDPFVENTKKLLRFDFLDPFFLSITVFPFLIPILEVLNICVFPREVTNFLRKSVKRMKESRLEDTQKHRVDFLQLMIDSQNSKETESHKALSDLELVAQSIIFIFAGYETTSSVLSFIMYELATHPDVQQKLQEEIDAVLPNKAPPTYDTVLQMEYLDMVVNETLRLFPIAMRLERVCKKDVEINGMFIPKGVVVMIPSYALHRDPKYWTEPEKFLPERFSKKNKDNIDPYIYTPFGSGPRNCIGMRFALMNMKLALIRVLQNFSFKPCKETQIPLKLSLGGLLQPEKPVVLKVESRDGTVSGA
Method in brief: (§1)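 Human hepatocyte CYP3A induction, testosterone probe with 6-β-hydroxytestosterone as marker; activity expressed as % of the rifampicin response; hepatocytes from two donors tested.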

Cytochrome P450 3A5 [6] = target: T4, Cytochrome P450 3A5 (Homo sapiens, UniProt P20815); assay: Induction of CYP3A5 activation in human hepatocytes at 10 uM incubated for 48 hrs using testosterone substrate relative to rifampicin; assay type: ADME, cell-based, Hepatocyte; method in brief: as §1
T4 sequence (P20815 whole entry): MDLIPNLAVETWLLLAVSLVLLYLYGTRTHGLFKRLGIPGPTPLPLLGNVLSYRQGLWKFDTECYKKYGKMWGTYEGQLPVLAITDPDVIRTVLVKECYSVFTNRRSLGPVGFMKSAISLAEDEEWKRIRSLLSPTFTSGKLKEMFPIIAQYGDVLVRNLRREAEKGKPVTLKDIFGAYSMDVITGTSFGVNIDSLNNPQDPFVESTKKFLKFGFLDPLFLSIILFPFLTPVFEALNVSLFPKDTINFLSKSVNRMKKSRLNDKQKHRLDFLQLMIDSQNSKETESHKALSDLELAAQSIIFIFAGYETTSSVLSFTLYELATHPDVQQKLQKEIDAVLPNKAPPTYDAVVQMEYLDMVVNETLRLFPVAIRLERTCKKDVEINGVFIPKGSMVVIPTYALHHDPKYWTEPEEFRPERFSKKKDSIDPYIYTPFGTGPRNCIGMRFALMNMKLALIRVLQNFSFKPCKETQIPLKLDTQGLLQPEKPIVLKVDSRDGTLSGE

Cytochrome P450 3A4 [7] = target: T3, Cytochrome P450 3A4; assay: Inhibition of CYP3A4 in human liver microsomes incubated for 5 mins in presence of NADPH and specific substrates by LC/MS/MS method; assay type: ADME
Cytochrome P450 3A5 [8] = target: T4, Cytochrome P450 3A5; assay: Inhibition of CYP3A5 in human liver microsomes incubated for 5 mins in presence of NADPH and specific substrates by LC/MS/MS method; assay type: ADME
Cytochrome P450 2C19 = Cytochrome P450 2C19 (Homo sapiens, UniProt P33261); assay: Inhibition of CYP2C19 in human liver microsomes incubated for 5 mins in presence of NADPH and specific substrates by LC/MS/MS method; assay type: ADME
Chain of Cytochrome P450 2C19 (P33261 whole entry): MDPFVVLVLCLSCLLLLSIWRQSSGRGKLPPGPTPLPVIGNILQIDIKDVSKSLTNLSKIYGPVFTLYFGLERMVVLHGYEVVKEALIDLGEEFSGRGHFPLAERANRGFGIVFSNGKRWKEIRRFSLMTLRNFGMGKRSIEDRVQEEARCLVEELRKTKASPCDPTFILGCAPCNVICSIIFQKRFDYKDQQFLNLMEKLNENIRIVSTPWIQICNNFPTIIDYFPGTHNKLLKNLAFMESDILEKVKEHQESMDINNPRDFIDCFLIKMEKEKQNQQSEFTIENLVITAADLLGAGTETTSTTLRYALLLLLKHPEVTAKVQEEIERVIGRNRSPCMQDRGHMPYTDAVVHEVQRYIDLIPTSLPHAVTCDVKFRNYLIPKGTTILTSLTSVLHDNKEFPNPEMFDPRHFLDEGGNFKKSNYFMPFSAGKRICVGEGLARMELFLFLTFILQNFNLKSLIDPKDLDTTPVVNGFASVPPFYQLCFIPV

[9] = target: Sphingosine 1-phosphate receptor 3 (Homo sapiens) (UniProt Q99500); assay: Antagonist activity against S1P3 receptor (unknown origin)
Chain of Sphingosine 1-phosphate receptor 3 (Homo sapiens) (Q99500 whole entry): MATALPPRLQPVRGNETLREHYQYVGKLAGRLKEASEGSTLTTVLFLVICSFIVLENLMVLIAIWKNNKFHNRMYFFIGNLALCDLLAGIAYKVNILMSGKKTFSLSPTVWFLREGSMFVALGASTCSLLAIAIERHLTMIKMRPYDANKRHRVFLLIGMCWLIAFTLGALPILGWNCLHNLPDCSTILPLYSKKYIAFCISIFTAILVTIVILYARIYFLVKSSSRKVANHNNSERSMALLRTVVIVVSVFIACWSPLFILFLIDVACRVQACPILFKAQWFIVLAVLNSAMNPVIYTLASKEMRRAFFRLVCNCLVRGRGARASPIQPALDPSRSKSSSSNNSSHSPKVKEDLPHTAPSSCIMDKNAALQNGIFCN

[10] = target: Sphingosine 1-phosphate receptor 1 (Mus musculus) (UniProt O08530); assay: Antagonist activity against mouse S1P1 receptor expressed in human U2OS cells co-expressing GFP assessed as inhibition of S1P-induced receptor translocation; assay type: cell-based
Chain of Sphingosine 1-phosphate receptor 1 (Mus musculus) (O08530 whole entry): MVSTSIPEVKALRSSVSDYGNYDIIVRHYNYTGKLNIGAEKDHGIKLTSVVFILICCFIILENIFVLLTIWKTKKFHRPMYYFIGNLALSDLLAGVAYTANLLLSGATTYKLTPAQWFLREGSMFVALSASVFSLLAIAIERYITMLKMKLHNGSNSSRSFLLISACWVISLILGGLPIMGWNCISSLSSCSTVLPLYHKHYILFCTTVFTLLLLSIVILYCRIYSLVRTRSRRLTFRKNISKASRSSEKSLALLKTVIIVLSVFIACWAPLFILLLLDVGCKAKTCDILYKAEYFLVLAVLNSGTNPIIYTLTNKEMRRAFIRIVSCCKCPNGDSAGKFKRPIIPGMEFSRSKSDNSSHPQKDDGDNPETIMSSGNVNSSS

Cytochrome P450 2D6 = Cytochrome P450 2D6 (Homo sapiens, UniProt P10635); assay: Inhibition of CYP2D6 in human liver microsomes incubated for 5 mins in presence of NADPH and specific substrates by LC/MS/MS method; assay type: ADME
Chain of Cytochrome P450 2D6 (P10635 whole entry): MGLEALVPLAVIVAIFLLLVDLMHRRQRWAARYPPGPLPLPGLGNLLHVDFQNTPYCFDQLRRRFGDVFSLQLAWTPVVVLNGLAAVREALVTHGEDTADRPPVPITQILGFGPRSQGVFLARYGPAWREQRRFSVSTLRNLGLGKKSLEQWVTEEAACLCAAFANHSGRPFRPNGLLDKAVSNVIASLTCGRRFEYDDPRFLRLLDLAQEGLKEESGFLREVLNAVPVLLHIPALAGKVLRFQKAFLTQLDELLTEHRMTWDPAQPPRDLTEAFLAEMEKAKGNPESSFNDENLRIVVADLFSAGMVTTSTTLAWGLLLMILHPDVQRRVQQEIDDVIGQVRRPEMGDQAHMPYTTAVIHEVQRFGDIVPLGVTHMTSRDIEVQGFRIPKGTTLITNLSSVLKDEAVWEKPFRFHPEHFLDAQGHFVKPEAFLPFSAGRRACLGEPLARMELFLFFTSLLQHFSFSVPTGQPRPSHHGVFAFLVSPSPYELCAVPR

[11] = target: T1, Sphingosine 1-phosphate receptor 1; assay: Antagonist activity against S1P1 receptor (unknown origin) expressed in human U2OS cells co-expressing GFP assessed as right-ward shift of S1P-induced response; assay type: cell-based
Method in brief: (§2)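 S1P concentration-response curves for receptor internalization run at a series of fixed antagonist concentrations, giving both curve shift and maximal internalization.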

[12] = target: T1, Sphingosine 1-phosphate receptor 1; assay: Antagonist activity against S1P1 receptor (unknown origin) expressed in human U2OS cells co-expressing GFP assessed as reduction in maximal amount of S1P-induced receptor translocation; assay type: cell-based; method in brief: as §2
[13] = Oral bioavailability in Han Wistar rat at 5 to 10 mg/kg by LC-MS/MS method; assay type: ADME, organism-based; details: in vivo

| SMILES | EC50 [1] [nM] | microsomal CLint [2] [µL/min/mg] | other results |
| --- | --- | --- | --- |
| CCn1c([C@@H](C)NS(=O)(=O)c2c(F)cc(F)cc2F)nc2ccc(C(F)(F)F)cc21 | 240 | 19 | – |
| CCn1c(C(C)NS(=O)(=O)c2ccc(Cl)cc2)nc2ncccc21 (centres undefined) | 310 | 15 | – |
| CCn1c([C@@H](C)NS(=O)(=O)c2ccccn2)nc2ccc(C(F)(F)F)cc21 | 9200 | < 3 | – |
| CCn1c([C@@H](C)NS(=O)(=O)c2ccc(Cl)cc2)nc2ccc(S(C)(=O)=O)cc21 | 1840 | < 5 | – |
| CCn1c([C@@H](C)NS(=O)(=O)c2ccc(Cl)cc2)nc2cc(CO)ccc21 | 180 | 88 | – |
| CCn1c([C@@H](C)NS(=O)(=O)c2ccc(Cl)cc2)nc2ccc(CN(C)C)cc21 | 23500 | 30 | – |
| CCn1c([C@@H](C)NS(=O)(=O)c2cn(C)c(C)n2)nc2ccc(C(F)(F)F)cc21 | 4000 | 43 | – |
| CCn1c([C@@H](C)NS(=O)(=O)c2ccc(Cl)cc2)nc2cc(C(N)=O)ccc21 | 190 | < 5 | – |
| CCCn1cc(S(=O)(=O)N[C@H](C)c2nc3ccc(C(F)(F)F)cc3n2CC)c(C)n1 | 420 | > 100 | – |
| CCn1c([C@@H](C)NS(=O)(=O)c2cnc(C)n2C)nc2ccc(C(F)(F)F)cc21 | 650 | 58 | – |
| CCn1c([C@@H](C)NS(=O)(=O)c2ccc(Cl)cc2)nc2cccc(Cl)c21 | 800 | > 100 | – |
| CCn1c(C(C)NS(=O)(=O)c2ccc(Cl)cc2)nc2ccncc21 (centres undefined) | 1170 | 93 | – |
| CCn1c([C@@H](C)NS(=O)(=O)C2CCCC2)nc2ccc(C(F)(F)F)cc21 | 1800 | – | – |
| CCn1c([C@@H](C)NS(=O)(=O)c2ccc(NC(C)=O)c(C)c2)nc2ccc(C(F)(F)F)cc21 | 12400 | > 100 | – |
| CCn1c([C@@H](C)NS(=O)(=O)c2cnn(C(C)C)c2C)nc2ccc(C(F)(F)F)cc21 | 1100 | > 100 | – |
| CCn1cc(S(=O)(=O)N[C@H](C)c2nc3ccc(C(F)(F)F)cc3n2CC)cn1 | 590 | 95 | – |
| CCn1c([C@@H](C)NS(=O)(=O)c2ccc(CC(C)C)cc2)nc2ccc(C(F)(F)F)cc21 | 1800 | > 100 | – |
| CCn1c([C@@H](C)NS(=O)(=O)C2CC2)nc2ccc(C(F)(F)F)cc21 | 9000 | < 3 | – |
| CCn1c(C(C)NS(=O)(=O)c2ccc(Cl)cc2)nc2cccnc21 (centres undefined) | 2340 | 94 | – |
| CCc1nnc([C@@H](C)NS(=O)(=O)c2ccc(Cl)cc2)n1CC | – | – | inhibition [9]: inactive |
| CCn1ncc(S(=O)(=O)N[C@H](C)c2nc3ccc(C(F)(F)F)cc3n2CC)c1C | 430 | > 100 | – |
| CCn1c([C@@H](C)NS(=O)(=O)c2ccc(Cl)cc2)nc2cc(N3CCOCC3)ccc21 | 2420 | 45 | – |
| CCn1c(C(C)NS(=O)(=O)c2ccc(Cl)cc2)nc2cnccc21 (centres undefined) | 210 | 35 | IC50 (Cytochrome P450 2D6): 230 nM; IC50 (Cytochrome P450 2C19): 910 nM |
| CCn1c([C@@H](C)NS(=O)(=O)c2cnc(NC(C)=O)s2)nc2ccc(C(F)(F)F)cc21 | 2200 | 15 | – |
| CCCn1ncc(S(=O)(=O)N[C@H](C)c2nc3ccc(C(F)(F)F)cc3n2CC)c1C | 800 | > 100 | – |
| CCn1c([C@@H](C)NS(=O)(=O)c2cn(C)nc2C)nc2ccc(C(F)(F)F)cc21 | 1000 | 28 | – |

The next lines start with results.

| EC50 [1] [nM] | microsomal CLint [2] [µL/min/mg] | SMILES | other results |
| --- | --- | --- | --- |
| 24 | > 100 | CCn1c([C@@H](C)NS(=O)(=O)c2ccc(C)cc2)nc2ccc(C(F)(F)F)cc21 | – |
| 28 | – | CCn1c([C@@H](C)NS(=O)(=O)c2ccc(C#N)nc2)nc2cnc(OC)cc21 | logD [3]: 1; Activity [4]: 11%; Activity (Cytochrome P450 3A4 [5]): < 40%; Activity (Cytochrome P450 3A5 [6]): < 40% |
| 27 | > 100 | CCn1c([C@@H](C)NS(=O)(=O)c2cccc(Cl)c2)nc2ccc(C(F)(F)F)cc21 | – |
| 130 | 71 | CCn1c([C@@H](C)NS(=O)(=O)c2ccc(Cl)cc2)nc2cc(C#N)ccc21 | – |
| 34 | – | CCn1c([C@@H](C)NS(=O)(=O)c2ccc(C#N)cc2)nc2cnccc21 | Activity [4]: 14%; Activity (Cytochrome P450 3A4 [5]): < 40%; Activity (Cytochrome P450 3A5 [6]): < 40% |
| 6 | – | CCn1c([C@@H](C)NS(=O)(=O)c2ccc(C#N)cc2)nc2cnc(C3CC3)cc21 | logD [3]: 1.9; Activity [4]: 27%; Activity (Cytochrome P450 3A4 [5]): < 40%; Activity (Cytochrome P450 3A5 [6]): < 40% |
| 9 | > 100 | CCn1c([C@@H](C)NS(=O)(=O)c2ccc(Cl)cc2)nc2ccc(OC)cc21 | – |
| 1 | > 100 | CCn1c([C@@H](C)NS(=O)(=O)c2ccc(Cl)cc2)nc2cc(F)c(Cl)cc21 | – |
| 57 | > 100 | CCn1c([C@@H](C)NS(=O)(=O)c2cccc(C#N)c2)nc2ccc(C(F)(F)F)cc21 | – |
| 30 | > 100 | CCn1c([C@@H](C)NS(=O)(=O)c2cccnc2)nc2ccc(C(F)(F)F)cc21 | IC50 (Cytochrome P450 3A4 [7]): 830 nM; IC50 (Cytochrome P450 3A5 [8]): 830 nM |
| 26 | 45 | CCn1c([C@@H](C)NS(=O)(=O)c2ccncc2)nc2ccc(C(F)(F)F)cc21 | IC50 (Cytochrome P450 2C19): 40 nM |
| 3 | – | CCn1c([C@@H](C)NS(=O)(=O)c2ccc(C#N)cc2)nc2cnc(C(F)(F)F)cc21 | logD [3]: 1.6; Activity [4]: 32%; Activity (Cytochrome P450 3A4 [5]): < 40%; Activity (Cytochrome P450 3A5 [6]): < 40% |
| 9 | – | CCn1c([C@@H](C)NS(=O)(=O)c2ccc(C#N)cc2)nc2cnc(OC)cc21 | logD [3]: 1.4; Activity [4]: 18%; Activity (Cytochrome P450 3A4 [5]): < 40%; Activity (Cytochrome P450 3A5 [6]): < 40% |
| 7 | 26 | CCn1c([C@@H](C)NS(=O)(=O)c2ccc(F)cc2)nc2ccc(C(F)(F)F)cc21 | inhibition [10]: Active |
| 12 | 34 | CCn1c([C@@H](C)NS(=O)(=O)c2ccc(C#N)cc2)nc2ccc(C(F)(F)F)cc21 | – |
| 5 | 84 | CCn1c([C@@H](C)NS(=O)(=O)c2ccc(Cl)cc2)nc2ccc(CO)cc21 | – |
| 50 | > 100 | CCn1c([C@@H](C)NS(=O)(=O)c2ccc(Cl)cc2)nc2ccccc21 | inhibition [11]: Active; inhibition [12]: Active; bioavailability [13]: 5% |
| 8 | 14 | CCn1c([C@@H](C)NS(=O)(=O)c2ccccc2)nc2ccc(C(F)(F)F)cc21 | – |
